Measured values taken from ChEMBL document CHEMBL4422635, “Structure-Based Discovery of a Subtype-Selective Inhibitor Targeting a Transient Receptor Potential Vanilloid Channel” (J Med Chem, 2019).
Activity calls are given as the source filed them. No cut-off for these calls is given here.

How the values were obtained:
[1] = target: Transient receptor potential cation channel subfamily V member 4 (Mus musculus) (UniProt Q9EPK8); assay: Antagonist activity at mouse TRPV4 expressed in HEK293T cells assessed as inhibition of GSK-1016790A evoked currents at 3 to 10 uM -60 mV holding potential by whole-cell patch clamp assay; assay type: cell-based
Transient receptor potential cation channel subfamily V member 4 (Mus musculus), sequence (Q9EPK8 whole entry): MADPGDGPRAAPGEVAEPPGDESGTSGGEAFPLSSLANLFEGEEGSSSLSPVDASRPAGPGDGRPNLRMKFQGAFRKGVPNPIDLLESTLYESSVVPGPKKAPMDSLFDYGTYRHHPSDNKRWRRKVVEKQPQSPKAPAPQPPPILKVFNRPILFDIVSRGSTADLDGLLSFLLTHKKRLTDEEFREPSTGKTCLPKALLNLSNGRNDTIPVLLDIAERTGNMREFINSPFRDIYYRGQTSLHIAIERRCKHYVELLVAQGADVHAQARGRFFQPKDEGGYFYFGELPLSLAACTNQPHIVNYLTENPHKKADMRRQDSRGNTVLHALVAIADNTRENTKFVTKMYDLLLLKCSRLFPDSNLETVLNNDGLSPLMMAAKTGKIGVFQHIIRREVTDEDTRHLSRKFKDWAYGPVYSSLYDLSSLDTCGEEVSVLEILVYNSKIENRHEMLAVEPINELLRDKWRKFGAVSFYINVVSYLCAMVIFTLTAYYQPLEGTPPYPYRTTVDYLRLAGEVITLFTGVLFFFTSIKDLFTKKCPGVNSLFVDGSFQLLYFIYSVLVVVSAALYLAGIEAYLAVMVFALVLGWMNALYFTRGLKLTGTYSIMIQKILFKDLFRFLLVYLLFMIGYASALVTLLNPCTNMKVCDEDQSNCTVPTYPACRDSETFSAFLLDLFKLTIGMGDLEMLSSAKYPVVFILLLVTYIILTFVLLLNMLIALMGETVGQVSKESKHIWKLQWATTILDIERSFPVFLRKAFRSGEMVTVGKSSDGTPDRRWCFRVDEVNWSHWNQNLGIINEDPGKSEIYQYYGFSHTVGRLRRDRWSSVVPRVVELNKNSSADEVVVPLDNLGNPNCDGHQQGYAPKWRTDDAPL
In short: (§1)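 Whole-cell voltage clamp of transiently transfected HEK293T cells co-expressing GFP, recorded 36-96 h post-transfection. Hold -60 mV; pipettes 3-7 MΩ. Bath 165 mM NaCl, 10 mM HEPES pH 7.3; pipette 140 mM KCl, 10 mM HEPES pH 7.3. Room temperature (~25 °C). IC50 from Hill fits of I/I0, the current ratio after vs before inhibitor; mean ± SEM.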

[2] = target: T1, Transient receptor potential cation channel subfamily V member 2 (Homo sapiens) (UniProt Q9Y5S1); assay: Antagonist activity at TRPV2 in human PC3M cells assessed as inhibition of LPA-induced intracellular calcium levels at 100 uM Fluo-4 AM-based fluorescence assay; assay type: cell-based
T1 sequence (whole entry): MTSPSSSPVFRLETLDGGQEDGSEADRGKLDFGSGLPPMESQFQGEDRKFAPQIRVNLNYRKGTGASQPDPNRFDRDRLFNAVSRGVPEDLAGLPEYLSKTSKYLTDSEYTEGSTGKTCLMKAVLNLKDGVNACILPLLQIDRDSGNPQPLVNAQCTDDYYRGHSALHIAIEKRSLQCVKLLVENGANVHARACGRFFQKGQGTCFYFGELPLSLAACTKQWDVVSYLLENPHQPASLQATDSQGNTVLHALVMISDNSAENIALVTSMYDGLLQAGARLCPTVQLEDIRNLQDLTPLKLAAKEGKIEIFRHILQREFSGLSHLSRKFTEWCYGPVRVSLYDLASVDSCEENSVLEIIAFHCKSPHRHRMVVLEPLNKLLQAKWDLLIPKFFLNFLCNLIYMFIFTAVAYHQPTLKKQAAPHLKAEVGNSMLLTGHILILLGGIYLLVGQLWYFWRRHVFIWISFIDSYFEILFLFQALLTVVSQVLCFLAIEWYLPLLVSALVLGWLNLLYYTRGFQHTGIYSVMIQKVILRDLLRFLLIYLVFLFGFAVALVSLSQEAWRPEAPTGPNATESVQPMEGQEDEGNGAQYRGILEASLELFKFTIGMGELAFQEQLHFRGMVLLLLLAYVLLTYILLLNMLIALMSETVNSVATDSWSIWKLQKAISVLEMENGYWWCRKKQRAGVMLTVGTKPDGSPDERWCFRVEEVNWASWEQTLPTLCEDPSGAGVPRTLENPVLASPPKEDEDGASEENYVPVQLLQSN
In short: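 PC-3M cells cultured 24 h, loaded with 2 μM Fluo-4 AM in HBSS for 45 min at 37 °C, then compound added. Cytoplasmic Ca2+ rise read as relative fluorescence at ex 485 / em 525 nm.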

PC-3M [3] = assay: Cytotoxicity against human PC3M cells assessed as reduction in cell viability up to 20 uM after 48 hrs by SRB assay; assay type: cell-based
In short: (§2)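 PC-3M cells kept in RPMI 1640 with 10% FBS at 37 °C, 5% CO2.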

Homo sapiens = species: Homo sapiens; assay: Inhibition of LPA-induced TRPV2/LPAR1 mediated cell migration in human PC3M cells at 0.1 uM after 24 hrs by transwell migration assay; assay type: cell-based
PC-3M [4] = assay: Antimetastatic activity in human PC3M cells at 5 to 20 uM after 24 hrs by transwell migration assay; assay type: functional, cell-based; in short: as §2
[5] = tested on: T2, Transient receptor potential cation channel subfamily V member 2 (Mus musculus), Q9WTR1 [Q525E]; assay: Antagonist activity at mouse TRPV2 Q525E mutant expressed in HEK293T cells assessed as inhibition of 2-APB evoked currents at -60 mV holding potential by whole-cell patch clamp assay; assay type: cell-based; in short: as §1
T2 sequence (whole entry): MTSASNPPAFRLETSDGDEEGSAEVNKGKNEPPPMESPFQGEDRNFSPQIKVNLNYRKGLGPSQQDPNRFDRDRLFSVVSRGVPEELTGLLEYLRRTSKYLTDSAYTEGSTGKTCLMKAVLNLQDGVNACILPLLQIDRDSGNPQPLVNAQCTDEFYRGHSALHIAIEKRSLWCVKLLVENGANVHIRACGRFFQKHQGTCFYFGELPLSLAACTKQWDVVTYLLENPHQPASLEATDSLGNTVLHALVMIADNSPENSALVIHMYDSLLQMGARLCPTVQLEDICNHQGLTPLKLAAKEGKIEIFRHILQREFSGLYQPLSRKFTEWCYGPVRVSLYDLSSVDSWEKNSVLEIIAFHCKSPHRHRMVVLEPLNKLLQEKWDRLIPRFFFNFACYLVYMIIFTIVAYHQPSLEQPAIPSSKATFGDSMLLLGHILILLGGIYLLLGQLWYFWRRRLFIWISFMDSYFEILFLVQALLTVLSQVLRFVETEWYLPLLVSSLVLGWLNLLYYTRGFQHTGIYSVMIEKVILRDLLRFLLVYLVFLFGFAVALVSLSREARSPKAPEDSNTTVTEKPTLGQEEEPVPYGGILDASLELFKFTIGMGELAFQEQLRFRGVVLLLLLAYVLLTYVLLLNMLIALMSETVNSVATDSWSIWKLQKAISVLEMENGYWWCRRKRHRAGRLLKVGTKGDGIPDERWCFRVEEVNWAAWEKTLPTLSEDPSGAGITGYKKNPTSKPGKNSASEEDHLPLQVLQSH

inhibition [1]: inactive
inhibition [2]: Active
inhibition [5]: inactive
Structure (SMILES): CCCN(C)c1cc(C(F)(F)F)nc(SCCC(=O)NCc2ccco2)n1
Activity (PC-3M [3]): Non-Toxic
inhibition (Homo sapiens): Active
Activity (PC-3M [4]): Active
